Measurements reported in ChEMBL document CHEMBL4052686, “Synthesis and antibacterial activity of 5-methylphenanthridium derivatives as FtsZ inhibitors” (2017).
≈ marks a conversion by molar mass, not a printed value. Calls of active or inactive are those of the source. The calls are words filed in the database; no cut-off is given here.

What was measured:
Streptococcus pyogenes [1] = assay: Antibacterial activity against penicillin-susceptible Streptococcus pyogenes clinical isolates incubated for 24 hrs by tube-dilution method; assay type: functional
Pseudomonas aeruginosa [2] = assay: Inhibition of FtsZ in penicillin-susceptible Pseudomonas aeruginosa ATCC 27853 assessed as lowest drug concentration causing inhibition of cell division incubated for 5 hrs by phase-contrast light microscopy
Outline: (§1)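 Cell division inhibition judged from bacterial cell morphology under phase-contrast light microscopy, scored as lowest concentration altering division; penicillin-susceptible strains B. subtilis ATCC9372, E. coli ATCC25922, P. aeruginosa ATCC27853, S. aureus ATCC25923.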

Bacillus subtilis [3] = assay: Potency index, ratio of MIC for oxacillin sodium to MIC for test compound against penicillin-susceptible Bacillus subtilis ATCC 9372 incubated for 24 hrs by tube-dilution method; assay type: functional
Staphylococcus aureus [4] = assay: Antibacterial activity against penicillin-susceptible Staphylococcus aureus ATCC 25923 incubated for 24 hrs by tube-dilution method; assay type: functional; details: ATCC 25923, 24 h
Outline: (§2)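 MIC by tube dilution per NCCLS; B. subtilis ATCC9372, E. coli ATCC25922, P. aeruginosa ATCC27853 and S. aureus ATCC25923 are penicillin-susceptible strains.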

Bacillus subtilis [5] = assay: Potency index, ratio of MIC for sanguinarine to MIC for test compound against penicillin-susceptible Bacillus subtilis ATCC 9372 incubated for 24 hrs by tube-dilution method; assay type: functional
Bacillus subtilis [6] = assay: Potency index, ratio of MIC for curcumin to MIC for test compound against penicillin-susceptible Bacillus subtilis ATCC 9372 incubated for 24 hrs by tube-dilution method; assay type: functional
Bacillus subtilis [7] = assay: Potency index, ratio of MIC for ciprofloxaxin to MIC for test compound against penicillin-susceptible Bacillus subtilis ATCC 9372 incubated for 24 hrs by tube-dilution method; assay type: functional
[8] = tested on: Staphylococcus epidermidis; assay: Antibacterial activity against penicillin-resistant Staphylococcus epidermidis clinical isolates incubated for 24 hrs by tube-dilution method; assay type: functional
Bacillus subtilis [9] = assay: Inhibition of FtsZ in penicillin-susceptible Bacillus subtilis ATCC 9372 assessed as lowest drug concentration causing inhibition of cell division incubated for 5 hrs by phase-contrast light microscopy; outline: as §1
Escherichia coli [10] = assay: Inhibition of FtsZ in penicillin-susceptible Escherichia coli ATCC 25922 assessed as lowest drug concentration causing inhibition of cell division incubated for 5 hrs by phase-contrast light microscopy; outline: as §1
Sus scrofa = organism: Sus scrofa; assay: Induction of porcine tubulin polymerisation at 2 times MIC for penicillin-resistant Staphylococcus aureus by fluorescence microscopy
Outline: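 Polymerisation of mammalian tubulin measured with a commercial tubulin assay kit, read by fluorescence of the kit reporter, with paclitaxel as the positive control for enhanced polymerisation.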

Staphylococcus aureus [11] = assay: Antibacterial activity against penicillin-resistant Staphylococcus aureus clinical isolates incubated for 24 hrs by tube-dilution method; assay type: functional
Pseudomonas aeruginosa [12] = assay: Antibacterial activity against penicillin-susceptible Pseudomonas aeruginosa ATCC 27853 incubated for 24 hrs by tube-dilution method; assay type: functional; details: ATCC 27853, 24 h; outline: as §2
Streptococcus pyogenes [13] = assay: Potency index, ratio of MIC for sanguinarine to MIC for test compound against penicillin-susceptible Streptococcus pyogenes clinical isolates incubated for 24 hrs by tube-dilution method; assay type: functional
Streptococcus pyogenes [14] = assay: Antibacterial activity against penicillin-resistant Streptococcus pyogenes clinical isolates incubated for 24 hrs by tube-dilution method; assay type: functional
Staphylococcus aureus [15] = assay: Inhibition of FtsZ in penicillin-susceptible Staphylococcus aureus ATCC 25923 assessed as lowest drug concentration causing inhibition of cell division incubated for 5 hrs by phase-contrast light microscopy; outline: as §1
Staphylococcus aureus [16] = assay: Antibacterial activity against […] Staphylococcus aureus ATCC 29213 incubated for 24 hrs by tube-dilution method; assay type: functional; details: ATCC 29213, 24 h
Outline: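 Broth tube-dilution MIC run as NCCLS recommends, against the […] S. aureus strain ATCC29213.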

Escherichia coli [17] = assay: Antibacterial activity against penicillin-susceptible Escherichia coli ATCC 25922 incubated for 24 hrs by tube-dilution method; assay type: functional; details: ATCC 25922, 24 h; outline: as §2
Bacillus subtilis [18] = assay: Antibacterial activity against penicillin-susceptible Bacillus subtilis ATCC 9372 incubated for 24 hrs by tube-dilution method; assay type: functional; details: ATCC 9372, 24 h; outline: as §2
Streptococcus pyogenes [19] = assay: Potency index, ratio of MIC for oxacillin sodium to MIC for test compound against penicillin-susceptible Streptococcus pyogenes clinical isolates incubated for 24 hrs by tube-dilution method; assay type: functional
Staphylococcus aureus [20] = assay: Inhibition of FtsZ in penicillin-susceptible Staphylococcus aureus ATCC 25923 assessed as inhibition of cell division at […] incubated for 5 hrs by phase-contrast light microscopy
Bacillus subtilis [21] = assay: Inhibition of FtsZ in penicillin-susceptible Bacillus subtilis ATCC 9372 assessed as inhibition of cell division at […] incubated for 5 hrs by phase-contrast light microscopy

Compound	MIC (Streptococcus pyogenes [1]) [µg/mL]	MIC (Pseudomonas aeruginosa [2]) [µg/mL]	MIC (Staphylococcus aureus [4]) [µg/mL]	MIC [8] [µg/mL]	MIC (Bacillus subtilis [9]) [µg/mL]	MIC (Escherichia coli [10]) [µg/mL]	Activity (Sus scrofa)	MIC (Staphylococcus aureus [11]) [µg/mL]	MIC (Pseudomonas aeruginosa [12]) [µg/mL]	MIC (Streptococcus pyogenes [14]) [µg/mL]	MIC (Staphylococcus aureus [15]) [µg/mL]	MIC (Staphylococcus aureus [16]) [µg/mL]	MIC (Escherichia coli [17]) [µg/mL]	MIC (Bacillus subtilis [18]) [µg/mL]	further results
Cc1cc(C)c2c(c1)c1ccccc1c[n+]2C.[Cl-]	4	128	64	128	2	> 128	inactive	4	> 128	8	64	32	> 128	4	Ratio (Bacillus subtilis [3]): 2; Ratio (Bacillus subtilis [5]): 2; Ratio (Bacillus subtilis [6]): 8; Ratio (Bacillus subtilis [7]): 2; Ratio (Streptococcus pyogenes [13]): 2; Ratio (Streptococcus pyogenes [19]): 4
C[n+]1cc2ccccc2c2ccccc21.[Cl-]	32	128	> 128	> 128	16	> 128	inactive	32	128	32	> 128	> 128	> 128	16	
COc1ccc2c(c1)c1ccccc1c[n+]2C.[Cl-]	8	> 128	> 128	64	8	> 128	inactive	8	> 128	16	> 128	128	> 128	8	
Cc1cccc2c3ccccc3c[n+](C)c12.[Cl-]	4	> 128	128	128	4	> 128	inactive	4	> 128	8	128	> 128	> 128	4	Ratio (Bacillus subtilis [3]): 2; Ratio (Bacillus subtilis [5]): 2; Ratio (Bacillus subtilis [6]): 8; Ratio (Bacillus subtilis [7]): 2; Ratio (Streptococcus pyogenes [13]): 2; Ratio (Streptococcus pyogenes [19]): 4
CCCCc1ccc2c(c1)c1ccccc1c[n+]2C.[Cl-]	8	> 128	64	> 128	4	128	inactive	8	> 128	8	64	> 128	> 128	4	
COc1cc(OC)c2c(c1)c1ccccc1c[n+]2C.[Cl-]	4	128	128	64	2	> 128	inactive	4	> 128	8	128	32	> 128	4	Ratio (Bacillus subtilis [3]): 2; Ratio (Bacillus subtilis [5]): 2; Ratio (Bacillus subtilis [6]): 8; Ratio (Bacillus subtilis [7]): 2; Ratio (Streptococcus pyogenes [13]): 2; Ratio (Streptococcus pyogenes [19]): 4
C[n+]1cc2ccccc2c2cc(Cl)ccc21.[Cl-]	32	> 128	> 128	> 128	16	128	inactive	32	> 128	32	> 128	> 128	128	16	
C[n+]1cc2ccccc2c2cc(F)ccc21.[Cl-]	32	128	> 128	> 128	16	> 128	inactive	32	128	32	> 128	> 128	> 128	16	
C[n+]1cc2ccccc2c2cc(C(C)(C)C)ccc21.[Cl-]	16	> 128	64	128	8	128	inactive	16	> 128	16	64	> 128	> 128	8	
C[n+]1cc2ccccc2c2cccc(OC(F)(F)F)c21.[Cl-]	4	> 128	16	32	4	> 128	inactive	8	> 128	8	16	64	> 128	4	Ratio (Bacillus subtilis [3]): 2; Ratio (Bacillus subtilis [5]): 2; inhibition (Staphylococcus aureus [20]): Active; inhibition (Bacillus subtilis [21]): Active; Ratio (Bacillus subtilis [6]): 8; Ratio (Bacillus subtilis [7]): 2; Ratio (Streptococcus pyogenes [13]): 2; Ratio (Streptococcus pyogenes [19]): 4
O=C(O)c1cn(C2CC2)c2cc(N3CCNCC3)c(F)cc2c1=O [CIPROFLOXACIN]			32 (≈ 96.6 µM)									4 (≈ 12.1 µM)		8 (≈ 24.1 µM)	
CSc1ccc2c(c1)c1ccccc1c[n+]2C.[Cl-]	32	> 128	128	> 128	8	128	inactive	32	> 128	32	128	> 128	> 128	8	
Cc1onc(-c2ccccc2)c1C(=O)N[C@@H]1C(=O)N2[C@@H]1SC(C)(C)[C@@H]2C(=O)[O-].[Na+]	1		8	8				> 128	128	2		128	128	8	
COc1cccc2c3ccccc3c[n+](C)c12.[Cl-]	16	> 128	> 128	128	8	> 128	inactive	16	> 128	16	> 128	> 128	> 128	8	
C[n+]1cc2c3c(ccc2c2ccc4cc5c(cc4c21)OCO5)OCO3	8	> 128	8	64	8	> 128		4	> 128	8	8	8	> 128	8	
Cc1ccc2c(c1)c1ccccc1c[n+]2C.[Cl-]	4	> 128	64	128	4	> 128	inactive	4	> 128	8	32	128	> 128	4	Ratio (Bacillus subtilis [3]): 2; Ratio (Bacillus subtilis [5]): 2; Ratio (Bacillus subtilis [6]): 8; Ratio (Bacillus subtilis [7]): 2; Ratio (Streptococcus pyogenes [13]): 2; Ratio (Streptococcus pyogenes [19]): 4
C[n+]1cc2ccccc2c2cc(C(F)(F)F)ccc21.[Cl-]	128	> 128	128	128	64	> 128	inactive	128	> 128	128	128	> 128	> 128	128	
